The text below walks through data of ChEMBL document CHEMBL4038310, “Scaffold Hopping and Optimization of Maleimide Based Porcupine Inhibitors” (J Med Chem, 2017).

In brackets after ≈: the same amount, converted by molar mass. A value given as a limit tells only on which side of the number the result lay.

Data set [1] is described as follows: Thermodynamic solubility of compound at pH 7.4. It counts as physicochemical. The conditions noted are these: buffer, read-out: Therm_solubility.
A short description of data set [2]: Cmax in CD1 mouse at 5 mg/kg administered as single dose via oral gavage after 24 hrs by LC/MS analysis. It counts as ADME, organism-based. Details: dose 5 mg/kg, route oral. The conditions noted are these: in vivo. The procedure, abridged: (§1)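 Female CD-1 mice, 6-8 weeks, 26 ± 3 g; single oral gavage dose of 5 mg/kg; three mice per time point. Sampling by cardiac puncture after CO2 euthanasia at pre-dose and from 5 or 10 min up to 24 h into K3EDTA. Plasma was extracted with acetonitrile/formic acid, carbamazepine internal standard, and analysed by LC-MS/MS (ESI+, MRM). Parameters were derived non-compartmentally.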

The nature of data set [3]: Tmax in CD1 mouse at 5 mg/kg administered as single dose via oral gavage after 24 hrs by LC/MS analysis. It counts as ADME, organism-based. Conditions: in vivo. The procedure, abridged:
as §1

A short description of data set [4]: Thermodynamic solubility of compound at pH 4. Conditions: buffer, read-out: Therm_solubility. It counts as physicochemical.
The nature of data set [5]: Bioavailability in Sprague-Dawley rat plasma at 2 mg/kg, iv. It counts as ADME, organism-based. The procedure, abridged:
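Male Sprague Dawley rats were given a 2 mg/kg intravenous dose and compared with a 10 mg/kg oral dose. Absolute F = (AUC0-inf po/AUC0-inf iv) × (dose iv/dose po) × 100.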

Data set [6] can be described thus: AUC in Sprague-Dawley rat at 10 mg/kg, po. It counts as ADME, organism-based. Conditions: in vivo. The procedure, abridged:
(§2)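 Male Sprague Dawley rats received a single oral dose of 10 mg/kg. A plasma concentration-time profile was obtained, and PK parameters were calculated by the non-compartmental method.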

The nature of data set [7]: Cmax in Sprague-Dawley rat at 10 mg/kg, po. It counts as ADME, organism-based. Details: dose 10 mg/kg, route oral. The conditions noted are these: in vivo. The procedure, abridged:
as §2

The next data set concerns Mus musculus. Briefly: Bioavailability in CD1 mouse at 1 mg/kg, iv administered as single dose after 24 hrs by LC/MS analysis. It counts as ADME, organism-based. The conditions noted are these: in vivo. The procedure, abridged:
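Female CD-1 mice received a single 1 mg/kg tail-vein dose, with three mice per time point and plasma sampled up to 24 h. Quantitation was by LC-MS/MS against standards in blank mouse plasma. Absolute oral F = (AUC0-inf po/AUC0-inf iv) × (dose iv/dose po) × 100, using the 5 mg/kg oral gavage arm.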

Take `CN1C(=O)c2cccc(CC(=O)Nc3ccc(-c4nccs4)cc3)c2C1=O`: the solubility thermodynamic in data set [1] turned out to be 0.42 µg/mL (≈ 1.11 µM).

One may read the Cmax as the peak of the concentration-time curve. For orientation: Tmax means the time from dosing to the highest level. In data set [2], `CN1C(=O)C2=C(C1=O)N(CC(=O)Nc1ccc(-c3cncc(F)c3)nn1)CCC2` displayed a Cmax of 845 ng/mL. Moreover, the Tmax in data set [3] stood at 120 min. For the same molecule, the solubility thermodynamic in data set [1] stood at 41 µg/mL (≈ 103 µM); in data set [4], 82 µg/mL (≈ 207 µM).

On to `CN1C(=O)C2=C(C1=O)N(CC(=O)Nc1ccc(-c3ccccc3)cc1)CCC2`, for which the solubility thermodynamic in data set [1] amounted to 2.1 µg/mL (≈ 5.59 µM).

On to `CN1C(=O)C2=C(C1=O)N(CC(=O)Nc1ccc(-c3ccccc3)nc1)CCC2`, for which the solubility thermodynamic in data set [1] came out at 0.75 µg/mL (≈ 1.99 µM).

`Cc1ccc(-c2ccc(NC(=O)CN3CCCC4=C3C(=O)N(C)C4=O)nn2)cn1` came in with a Cmax in data set [2] of 1050 ng/mL. In addition, in data set [3], the Tmax is 10.2 min. Further, the values for the solubility thermodynamic in data set [1] and in data set [4] were 35.5 µg/mL (≈ 90.5 µM) and greater than 194 µg/mL, respectively.

In the case of `CN1C(=O)C2=C(C1=O)N(CC(=O)Nc1ccc(-c3ccccc3)nn1)CCC2`, the solubility thermodynamic in data set [1] is 3.34 µg/mL (≈ 8.85 µM).

As a reminder, the bioavailability is the share of a dose that reaches the circulation, judged against a reference dose that is usually intravenous. By AUC is commonly meant the area under the concentration-time curve, a measure of exposure. A high value points to high exposure. For `O=C(CN1CCCC2=C1C(=O)N(C1CC1)C2=O)Nc1ccc(-c2cccnc2)nn1`, the Cmax in data set [2] was 4030 ng/mL; in data set [7], 17300 ng/mL. Besides, the bioavailability in data set [5] came out at 81%. This molecule displayed an AUC in data set [6] of 81200 ng·h/mL. Also, the time to peak (Tmax) in data set [3] came out at 30 min. Besides, the solubility thermodynamic was determined as 60 µg/mL (≈ 148 µM) in data set [1] and 141 µg/mL (≈ 349 µM) in data set [4]. This molecule also showed a F with Mus musculus of 100%.

For the molecule `CN1C(=O)C2=C(C1=O)N(CC(=O)Nc1ccc(-c3nccs3)cc1)CCC2`, the solubility thermodynamic in data set [1] is 1.26 to 1.3 µg/mL (≈ 3.29 to 3.4 µM); in data set [4] it was 1.1 µg/mL (≈ 2.88 µM).

Regarding `O=C(CN1CCCC2=C1C(=O)N(C1CC1)C2=O)Nc1ccc(-c2cncc(F)c2)nn1`, the highest level in data set [2] (Cmax) was 3290 ng/mL. Moreover, the Tmax in data set [3] stood at 30 min. The figures for the solubility thermodynamic in data set [1] and in data set [4] were 14.9 µg/mL (≈ 35.3 µM) and 13.8 µg/mL (≈ 32.7 µM), respectively.

Turning to `CN1C(=O)C2=C(C1=O)N(CC(=O)Nc1ccc(-c3cccnc3)nc1)CCC2`, the solubility thermodynamic in data set [1] was found to be 13 µg/mL (≈ 34.6 µM).

Turning to `CN1C(=O)C2=C(C1=O)N(CC(=O)Nc1ccc(-c3ccccc3)cn1)CCC2`, in data set [1], the solubility thermodynamic came to 0.24 µg/mL (≈ 0.638 µM).

On to `Cc1ccc(-c2ccc(NC(=O)CN3CCCC4=C3C(=O)N(C3CC3)C4=O)nn2)cn1`, for which the Cmax in data set [2] stood at 1190 ng/mL. In data set [3], the Tmax is 30 min. The solubility thermodynamic was 11.1 µg/mL (≈ 26.5 µM) in data set [1] and greater than 41 µg/mL in data set [4].

`CN1C(=O)C2=C(C1=O)N(CC(=O)Nc1ccc(-c3cccnc3)nn1)CCC2` displayed a Cmax in data set [2] of 759 ng/mL. In data set [3], the Tmax was 120 min. Besides, the values for the solubility thermodynamic in data set [1] and in data set [4] were 9.5 µg/mL (≈ 25.1 µM) and 13.9 µg/mL (≈ 36.7 µM), respectively.
